STEP block: inhibitors of human striatal-enriched phosphatase STEP. P54829. recombinant STEP, OMFP fluorogenic substrate, fluorescence. inhibition, % at 20 µM. 0.25% of 360,000 active. AID 588621;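 active = inhibition at 20 µM, scaled per plate between control wells, above about 37%, limit read from the data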;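 note: 0% = DMSO with enzyme and substrate and 100% = substrate only without enzyme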
Target sequence (P54829 whole entry, looked up): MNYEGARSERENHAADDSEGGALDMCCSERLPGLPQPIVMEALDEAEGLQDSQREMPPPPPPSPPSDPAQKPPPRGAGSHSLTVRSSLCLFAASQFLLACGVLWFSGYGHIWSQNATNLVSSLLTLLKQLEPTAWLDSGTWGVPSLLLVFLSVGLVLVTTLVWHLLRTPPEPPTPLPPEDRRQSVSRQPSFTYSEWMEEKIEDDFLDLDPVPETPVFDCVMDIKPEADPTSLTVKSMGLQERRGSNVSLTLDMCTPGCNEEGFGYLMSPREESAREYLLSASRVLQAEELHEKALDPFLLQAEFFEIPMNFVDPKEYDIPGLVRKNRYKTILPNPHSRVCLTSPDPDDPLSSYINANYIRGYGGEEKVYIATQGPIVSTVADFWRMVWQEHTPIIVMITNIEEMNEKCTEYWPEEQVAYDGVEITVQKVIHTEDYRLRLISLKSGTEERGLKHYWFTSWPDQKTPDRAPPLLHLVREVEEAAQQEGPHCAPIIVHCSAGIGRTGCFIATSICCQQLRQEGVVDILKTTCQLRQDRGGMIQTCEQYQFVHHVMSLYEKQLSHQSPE
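System: isolated STEP enzyme; schedule: 20 min enzyme reaction at room temperature, protected from light; medium: Bis-Tris buffer pH 6.0, 2.5 mM DTT, 0.005% Tween 20; signal: fluorescence, 480/540 nm; dosing: single compound dose of 20 µM, 1% DMSO final; also added: OMFP substrate, 25 µM final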
PP1 inh: blocks human PP1-alpha phosphatase, a PP5 counter-screen; P62136; purified PP1alpha, OMFP fluorescence; inhibition, % at 6.7 µM; 0.9% of 320,000 active;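 active = inhibition above the mean inhibition of all tested compounds plus 3 SD, computed separately for each screening campaign, cut at about 15% in these data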
LMPTP inh: blocks human LMPTP phosphatase; recombinant LMPTP-A, OMFP fluorogenic substrate, fluorescence intensity; inhibition, % at 20 µM; 0.22% of 360,000 active; AID 651560;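 active = compounds that cut the enzyme signal by at least half of the control window in the single-dose screen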;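 note: plate controls were DMSO wells with enzyme plus substrate for no effect and substrate without enzyme for full effect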
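Assay system: LMPTP-A phosphatase enzyme | Input: 0.625 nM enzyme | Also added: Fluorogenic phosphatase substrate OMFP at 400 µM final | Compound dosing: One test concentration per compound, 20 µM, with 3% DMSO overall | Schedule: 50 min enzyme reaction at room temperature, protected from light | Signal: Fluorescence intensity | Benchmarks: no-enzyme and uninhibited controls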
Scp1 inh: blocks human Scp-1 phosphatase activity | Q9GZU7 | 0.88% of 340,000 active | Recombinant Scp1, phosphopeptide, malachite green phosphate absorbance | inhibition, % at 20 µM;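 active = inhibition above about 50% at 20 µM, limit read from the data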;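 note: plate controls were DMSO wells with enzyme for no effect and wells lacking enzyme for full effect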
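Assay system: SCP-1 catalytic fragment, aa 76-261 | Buffer or medium: Tris acetate buffer pH 5.5 with MgCl2 and Tween-20 | Compound: One concentration, 20 µM, with 1.0% DMSO | Also added: Phospho 17-mer peptide substrate | Signal: Absorbance at 630 nm | Incubation: 45 min enzyme reaction at room temperature | Measure: % inhibition of SCP-1 phosphate liberation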
PP5 primary: inhibitors of human protein phosphatase 5 (PP5) | 0.18% of 320,000 active | purified PP5c, OMFP substrate fluorescence | inhibition, % at 6.7 µM | AID 1987;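 active = inhibition above the campaign's mean inhibition across all tested compounds plus 3 SD, cut at about 9.5% in these data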;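 note: 0% = DMSO only and 100% = 100 µM cantharidin control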
PP1 inh confirm: confirmation of human PP1 phosphatase inhibitors. AID 2358. inhibition, % at 6.7 µM. 52% of 1,900 active. purified PP1alpha, OMFP substrate fluorescence. shares compounds with PP1 inh;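 active = mean PP1 inhibition above a set limit taken from the earlier primary screen, cut at about 15% in these data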
PP5 inh counter: inhibits human PP5 phosphatase in PP1 counter-screen; shares compounds with PP1 inh; purified PP5c, OMFP fluorescence; inhibition, % at 6.7 µM; 4% of 1,900 active; AID 2360;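 active = mean PP5 inhibition over triplicate wells above about 9.5% taken from the earlier PP1 screen, limit read from the data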
An asterisk follows results filed as active; nt = no result given. Hits are enriched below; roughly 1.9% of the tested compounds scored in any of these assays.

SMILES	STEP block	PP1 inh	LMPTP inh	Scp1 inh	PP5 primary	PP1 inh confirm	PP5 inh counter
CC1CCc2sc(C(=O)NN=C3CCC(c4ccccc4)CC3)cc2C1 (stereo not drawn)	-1	-3	1	-7	2	nt	nt
CCCCN(CC)S(=O)(=O)c1ccc(C(=O)Nc2nnc(CSC)o2)cc1	4	29*	0	-10	2	20*	-1
Cc1ccc(NC(=O)c2cc(-c3ccc(C)o3)nc3ccccc23)cc1	1	1	0	10	3	nt	nt
CCCn1c(/C=C/c2ccccc2)nc2ccccc21	-2	-4	15	-6	2	nt	nt
Cc1ccc(C)c(NC(=O)C2C3C=CC(O3)C2C(=O)O)c1 (stereo not drawn)	-3	nt	-2	-4	nt	nt	nt
COc1cc(C2C(C(=O)c3ccco3)=C(O)C(=O)N2CC2CCCO2)ccc1O (stereo not drawn)	1	2	0	-2	1	nt	nt
CCn1c2ccccc2c2cc(NC(=O)COC(=O)c3ccc(NC(=O)CC#N)cc3)ccc21	3	64*	17	41	0	46*	-4
Nc1c(S(=O)(=O)O)cc(NC(=O)c2ccccc2)c2c1C(=O)c1ccccc1C2=O	33	31*	16	71*	7	18*	2
CCc1nnc(NC(=O)c2ccc(S(=O)(=O)N3CCCC(C)C3)cc2)o1 (stereo not drawn)	1	11	0	1	0	nt	nt
COc1ccc2[nH]c3c(C)c4ccncc4c(C)c3c2c1	10	35*	47	4	7	17*	-1
CC1(C(=O)NCCC#N)CCN1C(=O)C1(c2ccccc2)CC1 (stereo not drawn)	1	nt	0	nt	nt	nt	nt
O=S(=O)(NCCCN1CCOCC1)c1ccc2c(c1)OCCO2	3	-1	-1	-5	-1	nt	nt
Cc1cccc(CSc2ccc3nnc(-c4ccccn4)n3n2)c1	5	19*	-1	-12	0	8	-6
COc1ccc(-c2csc(NC(=O)c3ccccc3NS(=O)(=O)c3ccc(F)c(F)c3)n2)cc1	-6	27*	5	-17	12*	24*	7
O=C(Nc1ccc(S(=O)(=O)NCC2CCCO2)cc1)c1cnccn1 (stereo not drawn)	1	-4	0	-9	1	nt	nt
NC(=NCCCCCCN=C(N)/N=C(\N)Nc1ccc(Cl)cc1)/N=C(\N)Nc1ccc(Cl)cc1	6	20*	0	-17	5	5	0
O=C(CSCC(=O)N1CCN(c2ccccc2)CC1)Nc1nc(-c2ccc(Cl)s2)cs1	2	27*	3	-7	4	5	0
O=C(Nc1nnc(-c2ccc3c(c2)CCCC3)o1)c1ccccc1	2	23*	1	-12	0	28*	0
Cc1sc2nc(CSC(C)C(=O)Nc3ccc(C(N)=O)cc3)[nH]c(=O)c2c1C (stereo not drawn)	-4	-2	-1	-12	1	nt	nt
O=C(O)c1ccc2c(c1)C1C=CCC1C(c1ccncc1)N2 (stereo not drawn)	1	7	-2	9	0	nt	nt
CCOC(=O)C1CCCN(c2ccc(NC(=O)c3snc4c(=O)[nH]cnc34)cc2)C1 (stereo not drawn)	8	23*	3	-2	-1	26*	-1
COc1ccc(-c2nnc3ccc(SCC(=O)NCc4ccco4)nn23)cc1	-1	3	0	19	-1	nt	nt
Cc1[nH]n2c(=O)cc(C(C)(C)C)nc2c1-c1ccccc1	0	24*	0	0	1	18*	-1
COc1ccc(CN2Cc3cccc4c3[C@@H](CC2=O)[C@H](O)[C@H](O)C4)cc1	0	-3	0	-3	1	nt	nt
Clc1ccc(C2=C3CCCCn4c(-c5ccccc5)c[n+](c43)C2)cc1	-1	18*	2	-2	0	-12	-1
SMILES	STEP block	PP1 inh	LMPTP inh	Scp1 inh	PP5 primary	PP1 inh confirm	PP5 inh counter
COc1cccc(Nc2nc(-c3sc(NC(=O)c4ccco4)nc3C)cs2)c1	-2	-4	2	10	3	nt	nt
CN(C)CCOc1ccc(/C(=C(/CCCl)c2ccccc2)c2ccccc2)cc1	4	21*	-6	-4	5	-9	-1
CCN1/C(=C/C(C)=C/c2sc3ccccc3[n+]2CC)Sc2ccccc21	37	23*	74*	-1	10*	3	10
Cc1cc(N)ccc1N1CCCC1	24	21*	68*	3	4	-11	-2
O=Cc1ccc(-c2ccccc2C(=O)O)o1	-3	-2	2	5	3	nt	nt
COC(=O)c1ccccc1NC1=C/C(=N\S(=O)(=O)c2ccc(C(=O)O)cc2)c2ccccc2C1=O	25	5	2	12	9	nt	nt
CC1=C(C(=O)Nc2ccccc2)C(c2ccc(C)cc2)N=C(Nc2nc3ccccc3o2)N1 (stereo not drawn)	1	23*	0	1	-2	25*	0
CN(CCOc1ccccc1)C(=O)C1CCC(=O)N(CCCN2CCOCC2)C1 (stereo not drawn)	1	2	0	-13	2	nt	nt
COc1ccc(/C=N/Nc2nc(C(=O)O)cs2)cc1	18	20*	64*	41	3	10	-2
C#CCOCCOCCOCCNc1nc(N2CCN(C(=O)CCCCCCCCCCNC(=O)[C@H]([C@@H](C)CC)n3cc(CCCCCN)nn3)CC2)nc(N2CCN(C(=O)CCCCCCCCCCNC(=O)[C@H](CO)n3cc(CCCCCN)nn3)CC2)n1	4	53*	-1	23	5	26*	-2
Cc1ccc(NC(=O)CN2C(=O)N/C(=C/c3ccccc3OCc3cccc(C(=O)O)c3)C2=O)cc1	0	52*	1	25	2	33*	-6
O=C(C[C@@H]1C/C=C\CCC(=O)OC[C@@H]2CCCN2C1=O)N[C@H](CO)Cc1ccccc1	-2	nt	2	3	nt	nt	nt
COc1cnc(-c2ccccn2)nc1Sc1cccc(Cl)c1	1	33*	2	-3	8	50*	-1
CC(C)C[C@H](NC(=O)c1[nH]cnc1C(=O)N[C@@H](C)c1ccccc1)C(=O)OCc1ccccc1	1	18*	4	-5	12*	15	5
COc1ccc(NC(=O)c2ccc(CNc3c(NC4CCCCC4)c(=O)c3=O)cc2)c(OC)c1	2	21*	0	-8	1	19*	-1
CC1(C)Cc2ccccc2C(NNC(=O)c2ccccc2)=N1	-5	-2	-2	-3	2	nt	nt
Cc1ccc(C(=O)N/N=C/c2ccc(-c3ccccc3[N+](=O)[O-])o2)cn1	4	-2	0	-7	2	nt	nt
